According to ChEMBL document CHEMBL1147862, “Studies on synthesis and pharmacological activities of 3,6-disubstituted-1,2,4-triazolo[3,4-b]-1,3,4-thiadiazoles and their dihydro analogues” (2007):

Key:
Assay type in all cases: functional
Aspergillus niger [1] = assay: Antifungal activity against Aspergillus niger at 10 ug/ml by paper disc method; details: read-out: IZ
Staphylococcus aureus [2] = assay: Antibacterial activity against Staphylococcus aureus at 30 ug/ml by agar plate diffusion technique; details: read-out: IZ
Bacillus subtilis [3] = assay: Antibacterial activity against Bacillus subtilis at 20 ug/ml by agar plate diffusion technique; details: read-out: IZ
Candida albicans [4] = assay: Antifungal activity against Candida albicans at 10 ug/ml by paper disc method; details: read-out: IZ
Candida albicans [5] = assay: Antifungal activity against Candida albicans at 20 ug/ml by paper disc method; details: read-out: IZ
Aspergillus niger [6] = assay: Antifungal activity against Aspergillus niger at 20 ug/ml by paper disc method; details: read-out: IZ
Rattus norvegicus [7] = assay: Antiinflammatory activity in Wistar Albino rat assessed as inhibition of carrageenan-induced paw oedema at 20 mg/kg after 1 hr relative to control
Method in brief: (§1)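 Wistar albino rats, 150–200 g, six per group, dosed orally with a 20 mg/kg suspension; control gets 0.1 ml 1% gum acacia. After 30 min, 0.1 ml 1% carrageenan in saline is injected subplantar into the right hind paw. Paw volume is read by plethysmograph at 0–4 h. Inhibition = 100(1 − Vtest/Vcontrol) on mean volume increase.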

Mus musculus [8] = assay: Analgesic activity in Swiss mouse assessed as increase in reaction time at 20 mg/kg, po after 90 mins by Eddy's hot plate technique
Method in brief: (§2)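 Swiss mice of either sex, 25–35 g, placed one at a time on a hot plate held at 55 °C. End point is paw licking or jumping, whichever comes first, with a 15 s cut-off to avoid paw injury. Reaction time is recorded and reported as percent increase in reaction time.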

Escherichia coli [9] = assay: Antibacterial activity against Escherichia coli at 10 ug/ml by agar plate diffusion technique; details: read-out: IZ
Rattus norvegicus [10] = assay: Antiinflammatory activity in Wistar Albino rat assessed as inhibition of carrageenan-induced paw oedema at 20 mg/kg after 2 hrs relative to control; method in brief: as §1
Escherichia coli [11] = assay: Antibacterial activity against Escherichia coli at 20 ug/ml by agar plate diffusion technique; details: read-out: IZ
Pseudomonas aeruginosa [12] = assay: Antibacterial activity against Pseudomonas aeruginosa at 30 ug/ml by agar plate diffusion technique; details: read-out: IZ
Staphylococcus aureus [13] = assay: Antibacterial activity against Staphylococcus aureus at 10 ug/ml by agar plate diffusion technique; details: read-out: IZ
Mus musculus [14] = assay: Analgesic activity in Swiss mouse assessed as increase in reaction time at 20 mg/kg, po after 60 mins by Eddy's hot plate technique; method in brief: as §2
Rattus norvegicus [15] = assay: Antiinflammatory activity in Wistar Albino rat assessed as inhibition of carrageenan-induced paw oedema at 20 mg/kg after 3 hrs relative to control; method in brief: as §1
Bacillus subtilis [16] = assay: Antibacterial activity against Bacillus subtilis at 30 ug/ml by agar plate diffusion technique; details: read-out: IZ
Rattus norvegicus [17] = assay: Antiinflammatory activity in Wistar Albino rat assessed as inhibition of carrageenan-induced paw oedema at 20 mg/kg after 4 hrs relative to control; method in brief: as §1
Pseudomonas aeruginosa [18] = assay: Antibacterial activity against Pseudomonas aeruginosa at 20 ug/ml by agar plate diffusion technique; details: read-out: IZ
Mus musculus [19] = assay: Analgesic activity in Swiss mouse assessed as increase in reaction time at 20 mg/kg, po after 30 mins by Eddy's hot plate technique; method in brief: as §2
Bacillus subtilis [20] = assay: Antibacterial activity against Bacillus subtilis at 10 ug/ml by agar plate diffusion technique; details: read-out: IZ
Staphylococcus aureus [21] = assay: Antibacterial activity against Staphylococcus aureus at 20 ug/ml by agar plate diffusion technique; details: read-out: IZ
Candida albicans [22] = assay: Antifungal activity against Candida albicans at 30 ug/ml by paper disc method; details: read-out: IZ
Aspergillus niger [23] = assay: Antifungal activity against Aspergillus niger at 30 ug/ml by paper disc method; details: read-out: IZ
Escherichia coli [24] = assay: Antibacterial activity against Escherichia coli at 30 ug/ml by agar plate diffusion technique; details: read-out: IZ
Pseudomonas aeruginosa [25] = assay: Antibacterial activity against Pseudomonas aeruginosa at 10 ug/ml by agar plate diffusion technique; details: read-out: IZ

SMILES	zone of inhibition at 10 µg/mL (Aspergillus niger [1]) [mm]	zone of inhibition at 30 µg/mL (Staphylococcus aureus [2]) [mm]	zone of inhibition at 20 µg/mL (Bacillus subtilis [3]) [mm]	zone of inhibition at 10 µg/mL (Candida albicans [4]) [mm]	zone of inhibition at 20 µg/mL (Candida albicans [5]) [mm]	zone of inhibition at 20 µg/mL (Aspergillus niger [6]) [mm]	inhibition in vivo at 20 mg/kg (Rattus norvegicus [7]) [%]	Activity (Mus musculus [8]) [%]	zone of inhibition at 10 µg/mL (Escherichia coli [9]) [mm]	inhibition in vivo at 20 mg/kg (Rattus norvegicus [10]) [%]	zone of inhibition at 20 µg/mL (Escherichia coli [11]) [mm]	zone of inhibition at 30 µg/mL (Pseudomonas aeruginosa [12]) [mm]	zone of inhibition at 10 µg/mL (Staphylococcus aureus [13]) [mm]	Activity (Mus musculus [14]) [%]	inhibition in vivo at 20 mg/kg (Rattus norvegicus [15]) [%]	zone of inhibition at 30 µg/mL (Bacillus subtilis [16]) [mm]	inhibition in vivo at 20 mg/kg (Rattus norvegicus [17]) [%]	zone of inhibition at 20 µg/mL (Pseudomonas aeruginosa [18]) [mm]	Activity (Mus musculus [19]) [%]	zone of inhibition at 10 µg/mL (Bacillus subtilis [20]) [mm]	further results
COc1ccc(Cl)c(-c2nnc3sc(-c4ccnc5ccccc45)nn23)c1	6.4	18.1	13.1	6.48	13.9	12.8	11.1	23.84	8.28	14.3	14.5	18.7	7.21	17.24	18.6	18.8	20.9	13.3	7.69	7.68	zone of inhibition at 20 µg/mL (Staphylococcus aureus [21]): 13.2 mm; zone of inhibition at 30 µg/mL (Candida albicans [22]): 18 mm; zone of inhibition at 30 µg/mL (Aspergillus niger [23]): 19.1 mm; zone of inhibition at 30 µg/mL (Escherichia coli [24]): 18.8 mm; zone of inhibition at 10 µg/mL (Pseudomonas aeruginosa [25]): 7.82 mm
COc1ccc2[nH]cc(Cc3nn4c(-c5ccoc5C)nnc4s3)c2c1	5.06	13.3	9.61	5.62	10.8	9.8	16	31.86	5.16	20.1	9.35	14.5	4.85	24.76	26.1	14.2	30.8	9.62	13.84	5.82	zone of inhibition at 20 µg/mL (Staphylococcus aureus [21]): 9.1 mm; zone of inhibition at 30 µg/mL (Candida albicans [22]): 13.5 mm; zone of inhibition at 30 µg/mL (Aspergillus niger [23]): 13.1 mm; zone of inhibition at 30 µg/mL (Escherichia coli [24]): 14.2 mm; zone of inhibition at 10 µg/mL (Pseudomonas aeruginosa [25]): 5.36 mm
COc1ccc(Cl)c(-c2nnc3sc(-c4cc(O)nc(O)c4)nn23)c1	4.82	13.7	8.38	4.14	7.15	8.06	8.35	26.14	4.18	14.2	8	13.3	4.57	15.18	21	13.8	23.4	9.06	5.68	4.7	zone of inhibition at 20 µg/mL (Staphylococcus aureus [21]): 8.82 mm; zone of inhibition at 30 µg/mL (Candida albicans [22]): 15 mm; zone of inhibition at 30 µg/mL (Aspergillus niger [23]): 13.6 mm; zone of inhibition at 30 µg/mL (Escherichia coli [24]): 13.2 mm; zone of inhibition at 10 µg/mL (Pseudomonas aeruginosa [25]): 4.84 mm
Cc1occc1-c1nnc2sc(-c3ccnc(Cl)c3)nn12	7.38	19.2	14.6	7.26	14	14.3	10.1	20.34	7.48	15.3	14.8	20.6	7.82	11.35	24.1	20.4	27.1	13.8	6.04	7.82	zone of inhibition at 20 µg/mL (Staphylococcus aureus [21]): 14.7 mm; zone of inhibition at 30 µg/mL (Candida albicans [22]): 21.9 mm; zone of inhibition at 30 µg/mL (Aspergillus niger [23]): 20.7 mm; zone of inhibition at 30 µg/mL (Escherichia coli [24]): 20.2 mm; zone of inhibition at 10 µg/mL (Pseudomonas aeruginosa [25]): 7.79 mm
Cc1occc1-c1nnc2sc(-c3ccnc4ccccc34)nn12	6.14	19.1	14.1	5.78	11	12	12.5	19.24	8.74	17.1	15.3	19.1	8.16	10.24	20.3	19.8	23.4	14.2	5.62	8.14	zone of inhibition at 20 µg/mL (Staphylococcus aureus [21]): 14.1 mm; zone of inhibition at 30 µg/mL (Candida albicans [22]): 19.2 mm; zone of inhibition at 30 µg/mL (Aspergillus niger [23]): 19.6 mm; zone of inhibition at 30 µg/mL (Escherichia coli [24]): 19.4 mm; zone of inhibition at 10 µg/mL (Pseudomonas aeruginosa [25]): 8.17 mm
Cc1occc1-c1nnc2n1NC(c1ccco1)S2 (stereo not given)	5.21	13.3	10.7	5.41	11	8.12	16.4	26.14	4.82	21.6	8.04	17.7	6.67	15.18	24.1	11.3	25.9	12.3	5.68	5.33	zone of inhibition at 20 µg/mL (Staphylococcus aureus [21]): 12.3 mm; zone of inhibition at 30 µg/mL (Candida albicans [22]): 14.8 mm; zone of inhibition at 30 µg/mL (Aspergillus niger [23]): 14.2 mm; zone of inhibition at 30 µg/mL (Escherichia coli [24]): 15.2 mm; zone of inhibition at 10 µg/mL (Pseudomonas aeruginosa [25]): 6.67 mm
Cc1occc1-c1nnc2n1NC(c1ccc[nH]1)S2 (stereo not given)	5.1	12.3	10.7	5.24	9.16	9.42	13.7	23	5.11	18.2	8.42	14.7	4.6	17.45	20.3	16.3	22.7	12.3	7.14	5.33	zone of inhibition at 20 µg/mL (Staphylococcus aureus [21]): 8.12 mm; zone of inhibition at 30 µg/mL (Candida albicans [22]): 14.8 mm; zone of inhibition at 30 µg/mL (Aspergillus niger [23]): 13.2 mm; zone of inhibition at 30 µg/mL (Escherichia coli [24]): 15.7 mm; zone of inhibition at 10 µg/mL (Pseudomonas aeruginosa [25]): 6.67 mm
COc1ccc2[nH]c(C)c(Cc3nn4c(-c5ccoc5C)nnc4s3)c2c1	5.14	13.3	8.38	5.04	9.86	9.06	19.7	33.49	5.12	24.8	9.1	14.6	4.89	23.17	29.4	13.2	31.2	8.14	9.18	4.6	zone of inhibition at 20 µg/mL (Staphylococcus aureus [21]): 9.12 mm; zone of inhibition at 30 µg/mL (Candida albicans [22]): 13.1 mm; zone of inhibition at 30 µg/mL (Aspergillus niger [23]): 12.4 mm; zone of inhibition at 30 µg/mL (Escherichia coli [24]): 13.8 mm; zone of inhibition at 10 µg/mL (Pseudomonas aeruginosa [25]): 4.92 mm
